Reference: ChEMBL document CHEMBL2169845 (J Med Chem, 2012)
Activity calls are given as the source filed them.

Assays:
NCI-H146 [1] = test: Induction of apoptosis in human NCI-H146 cells assessed as cell viability after 24 hrs by trypan blue exclusion assay; assay type: functional, cell-based
How it was run: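 H146 cells exposed to a range of compound concentrations for 24 hr, then harvested and stained with trypan blue. Cells staining blue or looking morphologically unhealthy were scored as dead. At least 100 cells counted per sample.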

[2] = target: T1, Apoptosis regulator Bcl-2 (Homo sapiens, UniProt P10415)
[3] = Cytotoxicity against human NCI-H146 cells assessed as growth inhibition after 4 days by WST-8 assay; assay type: functional, cell-based; conditions: NCI-H146, 96 h
Mus musculus [4] = test: Toxicity in SCID mouse assessed as body weight loss at 25 mg/kg, iv administered 5 days per week for 2 weeks relative to vehicle-treated control; assay type: organism-based; design: dose 25 mg/kg, route intravenous; conditions: in vivo
How it was run: (§1)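 Tolerability tested in SCID mice given daily i.v. doses, 5 days a week for 2 weeks. Body weight loss tracked against a 10% threshold.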

[5] = Inhibition of c-terminally truncated N-terminal 8xHis-tagged human Bcl-xL deletion mutant expressed in Escherichia coli BL21 (DE3) after 2 hrs by fluorescence polarization assay
NCI-H146 [6] = test: Induction of apoptosis in human NCI-H146 cells assessed as cell viability at 10 nM after 24 hrs by trypan blue exclusion assay; assay type: functional; conditions: NCI-H146, 24 h, read-out: Activity
How it was run: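 H146 small-cell lung cancer cells exposed to serial compound concentrations for 24 hr, then collected and stained with trypan blue. Blue-stained or morphologically unhealthy cells were scored as dead, with at least 100 cells counted per sample.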

[7] = Toxicity in iv dosed SCID mouse administered 5 days per week for 2 weeks; assay type: organism-based; conditions: in vivo
NCI-H1417 = test: Cytotoxicity against human H1417 cells assessed as growth inhibition after 4 days by WST-8 assay; assay type: functional, cell-based; conditions: NCI-H1417, 96 h
[8] = target: T1, Apoptosis regulator Bcl-2; test: Inhibition of N-terminal 6xHis-tagged human Bcl-2 expressed in Escherichia coli BL21 (DE3) after 2 hrs by fluorescence polarization assay
Mus musculus [9] = test: Toxicity in SCID mouse assessed as body weight loss at 10 mg/kg, iv administered 5 days per week for 2 weeks relative to vehicle-treated control; assay type: organism-based; design: dose 10 mg/kg, route intravenous; conditions: in vivo; how it was run: as §1
NCI-H146 [10] = test: Induction of apoptosis in human NCI-H146 cells assessed as caspase 3 activation at 100 nM after 24 hrs by Western blot analysis; assay type: functional, cell-based
How it was run: (§2)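 H146 cells treated for 24 hr, then lysed on ice for 20 min in RIPA buffer with PMSF and protease inhibitors. Cleared lysates normalized by protein assay and run on 4–20% SDS-PAGE, then blotted to PVDF. Probed with rabbit antibodies to PARP and caspase-3 (cleaved forms detected), GAPDH as loading control, with HRP chemiluminescence detection.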

Mus musculus [11] = test: Toxicity in SCID mouse assessed as body weight loss at 50 mg/kg, iv administered 5 days per week for 2 weeks relative to vehicle-treated control; assay type: organism-based; design: dose 50 mg/kg, route intravenous; conditions: in vivo; how it was run: as §1
NCI-H146 [12] = test: Induction of apoptosis in human NCI-H146 cells xenografted in SCID mouse assessed as caspase 3 cleavage at 50 mg/kg, iv after 3 to 24 hrs by Western blot analysis; assay type: functional, organism-based; design: dose 50 mg/kg
How it was run: (§3)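 SCID mice bearing H146 xenografts (100–200 mm3) received one i.v. dose, with a vehicle control group. Tumors harvested at 3, 6 and 24 h. PARP cleavage and caspase-3 cleavage assessed by Western blot.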

NCI-H146 [13] = test: Antitumor activity against human NCI-H146 cells xenografted in SCID mouse assessed as tumor regression at 50 mg/kg, iv administered 5 days per week for 2 weeks; assay type: functional, organism-based; design: dose 50 mg/kg
How it was run: (§4)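 SCID mice bearing H146 xenografts randomized at 40–110 mm3 tumor volume (mean 70 mm3), 8 per group. Dosed intravenously, daily, 5 days a week for 2 weeks, with a vehicle control group. Tumor size and body weight measured 3 times weekly during dosing and twice weekly afterwards. Tumor volumes reported as mean ± SEM.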

NCI-H146 [14] = test: Induction of apoptosis in human NCI-H146 cells xenografted in SCID mouse assessed as PARP cleavage at 50 mg/kg, iv after 3 to 6 hrs by Western blot analysis; assay type: functional, organism-based; design: dose 50 mg/kg; how it was run: as §3
Mus musculus [15] = test: Toxicity in SCID mouse assessed as body weight loss at 75 mg/kg, iv administered 5 days per week for 2 weeks relative to vehicle-treated control; assay type: organism-based; design: dose 75 mg/kg, route intravenous; conditions: in vivo; how it was run: as §1
NCI-H146 [16] = test: Antitumor activity against human NCI-H146 cells xenografted in SCID mouse assessed as tumor growth inhibition at 50 mg/kg, iv administered 5 days per week for 2 weeks; assay type: functional, organism-based; design: dose 50 mg/kg; how it was run: as §4
NCI-H146 [17] = test: Induction of apoptosis in human NCI-H146 cells assessed as PARP cleavage at 100 nM after 24 hrs by Western blot analysis; assay type: functional, cell-based; how it was run: as §2

T1 sequence (P10415 whole entry): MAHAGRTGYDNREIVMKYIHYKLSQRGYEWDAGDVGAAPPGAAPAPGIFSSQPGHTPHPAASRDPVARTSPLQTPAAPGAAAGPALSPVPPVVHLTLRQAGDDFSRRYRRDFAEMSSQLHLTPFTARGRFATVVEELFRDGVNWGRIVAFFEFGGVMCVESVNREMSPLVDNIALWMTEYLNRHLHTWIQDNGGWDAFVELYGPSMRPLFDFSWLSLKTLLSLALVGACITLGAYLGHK

Compound	Activity (NCI-H146 [1])	Ki [2] [nM]	IC50 [3] [nM]	Activity (Mus musculus [4]) [%]	IC50 [5] [nM]	viability at 0.01 µM (NCI-H146 [6]) [%]	MTD at 2 weeks [7] [mg/kg]	IC50 (NCI-H1417) [nM]	IC50 [8] [nM]	Activity (Mus musculus [9]) [%]	Activity (NCI-H146 [10])	Activity (Mus musculus [11]) [%]	Activity (NCI-H146 [12])	Activity (NCI-H146 [13])	Activity (NCI-H146 [14])	Activity (Mus musculus [15]) [%]	TGI (NCI-H146 [16])	Activity (NCI-H146 [17])
Cc1c(C(=O)O)c(-c2cccc(N3CCN(c4ccc(NS(=O)(=O)c5ccc(N[C@H](CCN6CCC(O)CC6)CSc6ccccc6)c(S(=O)(=O)C(F)(F)F)c5)cc4)CC3)c2)c(-c2ccc(Cl)cc2)n1C(C)C	Dose-dependent effect	0.8	13	> 10	3.9	> 50	10	9	4	< 10								
Cc1c(C(=O)O)c(-c2cccc(N3CCN(c4ccc(NS(=O)(=O)c5ccc(N[C@H](CCN6CCC(O)CC6)CSc6ccccc6)c(S(=O)(=O)C(F)(F)F)c5)cc4)CC3)c2)c(-c2ccc(Cl)cc2)n1C	Dose-dependent effect	2.4	108		7		50	125	10.2		Active	< 10	Active	inactive	Active	> 10	Active	Active
